Measurements from ChEMBL document CHEMBL1275265, “Synthesis and biological evaluation of N-antipyrine-4-substituted amino-3-chloromaleimide derivatives” (Eur J Med Chem, 2010).
In brackets after ≈: the same amount, converted by molar mass. Activity calls are given as the source filed them. The calls are words filed in the database; no cut-off is given here.

Assays:
[1] = tested on: Enterobacter cloacae; assay: Antibacterial activity against Enterobacter cloacae ATCC 35030 at < 100 ug/mL by agar dilution method; assay type: functional, organism-based
How it was run: (§1)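 Agar dilution on 1 mL Mueller-Hinton agar slants. Compounds were serially two-fold diluted in DMSO (final DMSO ≤2%) to give 10–100 µg/mL in the medium. Bacteria were grown on MHA at 35 °C for 24 h, suspended in 0.86% saline at 1.5 × 10^8 cell/mL (0.5 McFarland), and 1 µL was added per slant. Slants were incubated at 35 °C. Drug-free blank included; each assay run three times; MIC recorded.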

[2] = tested on: Bacillus cereus; assay: Antibacterial activity against Bacillus cereus ATCC 14579 at < 100 ug/mL by agar dilution method; assay type: functional; how it was run: as §1
[3] = tested on: Mus musculus; assay: Antinociceptive activity in Swiss mouse assessed as inhibition of acetic acid-induced writhing at 10 mg/kg, ip administered 30 mins before acetic acid challenge measured after 20 mins relative to control; assay type: functional; details: route intraperitoneal
How it was run: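 Mice were given 10 mg/kg i.p. in Tween 80/0.9% NaCl (Tween ≤5%) 30 min before i.p. 0.6% acetic acid, at 20–22 °C. Abdominal constrictions plus hind-limb stretching were counted cumulatively over 20 min in individual funnels. Groups of six, randomized and blinded. Inhibition was calculated versus vehicle controls (10 ml/kg i.p.); ANOVA with Dunnett's test.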

[4] = tested on: Staphylococcus aureus; assay: Antibacterial activity against Staphylococcus aureus ATCC 6538P at < 100 ug/mL by agar dilution method; assay type: functional, organism-based; how it was run: as §1
[5] = tested on: Escherichia coli; assay: Antibacterial activity against Escherichia coli ATCC 11775 at < 100 ug/mL by agar dilution method; assay type: functional, organism-based; how it was run: as §1
[6] = tested on: Salmonella typhimurium; assay: Antibacterial activity against Salmonella Typhimurium ATCC 14028 at < 100 ug/mL by agar dilution method; assay type: functional, organism-based; details: Salmonella enterica subsp. enterica serovar Typhimurium; how it was run: as §1
[7] = tested on: Bacillus subtilis; assay: Antibacterial activity against Bacillus subtilis ATCC 23858 at < 100 ug/mL by agar dilution method; assay type: functional, organism-based; how it was run: as §1
[8] = tested on: Streptococcus agalactiae; assay: Antibacterial activity against Streptococcus agalactiae ATCC 13813 at < 100 ug/mL by agar dilution method; assay type: functional; how it was run: as §1
[9] = tested on: Pseudomonas aeruginosa; assay: Antibacterial activity against Pseudomonas aeruginosa ATCC 27853 at < 100 ug/mL by agar dilution method; assay type: functional, organism-based; how it was run: as §1
[10] = tested on: Staphylococcus saprophyticus; assay: Antibacterial activity against Staphylococcus saprophyticus ATCC 35552 at < 100 ug/mL by agar dilution method; assay type: functional, organism-based; how it was run: as §1
[11] = tested on: Proteus mirabilis; assay: Antibacterial activity against Proteus mirabilis ATCC 25933 at < 100 ug/mL by agar dilution method; assay type: functional, organism-based; how it was run: as §1
[12] = Toxicity in Artemia salina assessed as mortality after 24 hrs; assay type: organism-based; details: in vivo
How it was run: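 Artemia salina hatched at pH 9.0 (Na2CO3), 25 °C, strong aeration, continuous light (2000 Lux). Phototropic nauplii were collected about 12 h after hatching, and groups of 10 were exposed per well to various compound concentrations for 24 h. Survivors were counted and % deaths calculated.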

Row | SMILES | Activity [1] | Activity [2] | inhibition in vivo at 10 mg/kg [3] | Activity [4] | Activity [5] | Activity [6] | Activity [7] | Activity [8] | Activity [9] | Activity [10] | Activity [11] | LC50 at 24 h [12]
1 | Cc1c(N2C(=O)C(Cl)=C(Nc3cccc([N+](=O)[O-])c3)C2=O)c(=O)n(-c2ccccc2)n1C | inactive | inactive | 29.5% | inactive | inactive | inactive | inactive | inactive | inactive | inactive | inactive | > 1000 mg/L
2 | Cc1c(N2C(=O)C(Cl)=C(NCCc3ccccc3)C2=O)c(=O)n(-c2ccccc2)n1C | inactive | inactive | 81.8% | inactive | inactive | inactive | inactive | inactive | inactive | inactive | inactive | > 1000 mg/L
3 | Cc1c(N2C(=O)C(Cl)=C(c3ccc[nH]3)C2=O)c(=O)n(-c2ccccc2)n1C | inactive | inactive | 23.3% | inactive | inactive | inactive | inactive | inactive | inactive | inactive | inactive | > 1000 mg/L
4 | Cc1c(N2C(=O)C(Cl)=C(Nc3ccc(C(=O)O)cc3)C2=O)c(=O)n(-c2ccccc2)n1C | inactive | inactive | 63.6% | inactive | inactive | inactive | inactive | inactive | inactive | inactive | inactive | > 1000 mg/L
5 | Cc1c(N2C(=O)C(Cl)=C(N3CCCCC3)C2=O)c(=O)n(-c2ccccc2)n1C | inactive | inactive | 84.6% | inactive | inactive | inactive | inactive | inactive | inactive | inactive | inactive | > 1000 mg/L
6 | Cc1c(N2C(=O)C(Cl)=C(Nc3cccc(Cl)c3)C2=O)c(=O)n(-c2ccccc2)n1C | inactive | inactive | 38.9% | inactive | inactive | inactive | inactive | inactive | inactive | inactive | inactive | 86.2 mg/L (≈ 195 µM)
7 | Cc1c(N2C(=O)C(Cl)=C(Nc3cccc(C(=O)O)c3)C2=O)c(=O)n(-c2ccccc2)n1C | inactive | inactive | 33.9% | inactive | inactive | inactive | inactive | inactive | inactive | inactive | inactive | > 1000 mg/L
8 | COc1cccc(NC2=C(Cl)C(=O)N(c3c(C)n(C)n(-c4ccccc4)c3=O)C2=O)c1 | inactive | inactive | 56.7% | inactive | inactive | inactive | inactive | inactive | inactive | inactive | inactive | > 1000 mg/L
